Consider 27 molecules from ChEMBL document CHEMBL4118083, “Synthesis and anti-oxidant activity evaluation of (±)-Anastatins A, B and their analogs” (Eur J Med Chem, 2017).

The source made the active and inactive calls. No cut-off for these calls is given here.

Series [1] can be described thus: Antioxidant activity assessed as vitamin-c equivalents of ferric ion reducing activity by measuring Fe2+ levels using Fe3+-TPTZ by FRAP assay. The class given is functional. An outline of the steps:
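Ferric-TPTZ complex reduced to ferrous form, per earlier-described method. Calibration curve from serial dilution of vitamin C standard (100-600 […] as printed). Compound reducing power expressed as vitamin C equivalents, calculated from three independent experiments.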

In series [2] the test system is PC-12. Kind of series: Cytoprotective activity against H2O2-induced oxidative damage in rat PC12 cells assessed as cell viability at 100 uM preincubated for 0.5 hrs followed by H2O2 addition measured after 2 hrs by MTT assay relative to control. The format is functional. Conditions: read-out: Activity. An outline of the steps:
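PC12 cells in RPMI-1640 with 10% FBS, plated at 5×10^5 per well, 24 h. Compound in DMSO added 0.5 h before 100 µM H2O2, then 2 h injury. MTT for 4 h, formazan dissolved in DMSO, OD 490 nm. Viability normalised to DMSO controls (100%). Mean of three independent experiments.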
(In general: Tetrazolium assays rely on reduction of a dye to a coloured formazan, in cell work by metabolically active cells.)

Series [3] has as its system PC-12. Kind of series: Cytoprotective activity against H2O2-induced apoptosis in rat PC12 cells assessed as apoptotic cells at 100 uM preincubated for 0.5 hrs followed by H2O2 addition measured after 2 hrs by Annexin V-FITC/propidium iodide staining based flow cytometry (reference value: 60.7%). The format is functional. In general terms: A flow cytometer gives signals particle by particle.

Series [4] deals with PC-12. The experiment in a line: Cytoprotective activity against H2O2-induced apoptosis in rat PC12 cells assessed as live cells at 100 uM preincubated for 0.5 hrs followed by H2O2 addition measured after 2 hrs by Annexin V-FITC/propidium iodide staining based flow cytometry (reference value: 37.3%). The class given is functional.
Series [5] deals with PC-12. The experiment in a line: Cytoprotective activity against H2O2-induced apoptosis in rat PC12 cells assessed as necrotic cells at 100 uM preincubated for 0.5 hrs followed by H2O2 addition measured after 2 hrs by Annexin V-FITC/propidium iodide staining based flow cytometry (reference value: 2%). The class given is functional.
For series [6], the system named is PC-12. Kind of series: Cytoprotective activity against H2O2-induced apoptosis in rat PC12 cells assessed as live cells at 10 uM preincubated for 0.5 hrs followed by H2O2 addition measured after 2 hrs by Annexin V-FITC/propidium iodide staining based flow cytometry (reference value: 37.3%). The class given is functional.
In series [7] the test system is PC-12. Kind of series: Cytoprotective activity against H2O2-induced apoptosis in rat PC12 cells assessed as early apoptotic cells at 10 uM preincubated for 0.5 hrs followed by H2O2 addition measured after 2 hrs by Annexin V-FITC/propidium iodide staining based flow cytometry (reference value: 3.2%). The format is functional.
For series [8], the system named is PC-12. Kind of series: Cytoprotective activity against H2O2-induced apoptosis in rat PC12 cells assessed as necrotic cells at 10 uM preincubated for 0.5 hrs followed by H2O2 addition measured after 2 hrs by Annexin V-FITC/propidium iodide staining based flow cytometry (reference value: 2%). The class given is functional.
Series [9] has as its system PC-12. Kind of series: Cytoprotective activity against H2O2-induced oxidative damage in rat PC12 cells assessed as reduction in morphological changes by measuring cell shrinkage at 10 to 100 uM preincubated for 0.5 hrs followed by H2O2 addition measured after 2 hrs. The class given is functional, cell-based. An outline of the steps:
(§1)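 PC12 cells plated 5×10^5 cells/well and grown 24 h, then given test agent (10 and 100 µM) for 0.5 h before 100 µM H2O2 for 2 h. Controls received medium with 0.1% DMSO. Cell shrinkage and blebbing were inspected by microscopy at 200×.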

Series [10] deals with PC-12. The experiment in a line: Cytoprotective activity against H2O2-induced apoptosis in rat PC12 cells assessed as late apoptotic cells at 10 uM preincubated for 0.5 hrs followed by H2O2 addition measured after 2 hrs by Annexin V-FITC/propidium iodide staining based flow cytometry (reference value: 57.5%). The class given is functional.
In series [11] the test system is PC-12. The experiment in a line: Cytoprotective activity against H2O2-induced oxidative damage in rat PC12 cells assessed as reduction in morphological changes by measuring membrane blebbing at 10 to 100 uM preincubated for 0.5 hrs followed by H2O2 addition measured after 2 hrs. The class given is functional, cell-based. In outline:
as §1

Series [12] relates to PC-12. The experiment in a line: Cytoprotective activity against H2O2-induced apoptosis in rat PC12 cells assessed as early apoptotic cells at 100 uM preincubated for 0.5 hrs followed by H2O2 addition measured after 2 hrs by Annexin V-FITC/propidium iodide staining based flow cytometry (reference value: 3.2%). The class given is functional.
For series [13], the system named is PC-12. Kind of series: Cytoprotective activity against H2O2-induced apoptosis in rat PC12 cells assessed as late apoptotic cells at 100 uM preincubated for 0.5 hrs followed by H2O2 addition measured after 2 hrs by Annexin V-FITC/propidium iodide staining based flow cytometry (reference value: 57.5%). The class given is functional.
Series [14] deals with PC-12. Kind of series: Cytotoxicity against rat PC12 cells assessed as effect on cell viability at 100 uM after 48 hrs by MTT assay. The class given is cell-based. Conditions: pc-12, 48 h. In outline: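 Rat PC12 cells at 5×10^5 per well, grown 24 h, then exposed 48 h to compound in DMSO. MTT added for 4 h, formazan dissolved in DMSO, absorbance 490 nm. Viability relative to DMSO-treated controls. Triplicate tests.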

For `O=c1cc(-c2ccc(O)cc2)oc2cc3oc4cc(O)c(O)cc4c3c(O)c12`, the Activity in [1] is 116 mgequiv/mmol.

In the case of `O=C1/C(=C/c2ccc(O)c(O)c2)Oc2cc(O)c(-c3ccc(O)c(O)c3)c(O)c21`, in series [2], the viability at 100 µM came to 100%. In series [1], the Activity was determined as 372 mgequiv/mmol.

In the case of `O=c1cc(-c2ccc(O)cc2)oc2c1c(O)cc1oc3cc(O)c(O)cc3c12`, the Activity in [1] came to 137 mgequiv/mmol.

As to `O=c1cc(-c2ccc(O)cc2)oc2cc(O)c(-c3ccc(O)c(O)c3)c(O)c12`, the Activity in series [1] was found to be 276 mgequiv/mmol.

For `O=C1/C(=C/c2ccc(O)c(O)c2)Oc2c1c(O)cc(O)c2-c1ccc(O)c(O)c1`, the Activity in [3] is given as 4.1%; in series [4] it was 95.6%; in series [5], 0.4%; in [6], 93.6%; in series [7], 2.4%; in series [8], 0.4%. In addition, the Activity in [1] came to 318 mgequiv/mmol; in series [10] it was 3.5%. Besides, the outcome in series [9] and in [11] was Active.

Consider `O=C1c2c(O)cc3oc4cc(O)c(O)cc4c3c2OC1Cc1ccc(O)c(O)c1` (centres undefined), for which the Activity in series [1] was found to be 373 mgequiv/mmol.

As to `O=C1/C(=C/c2ccccc2)Oc2c1c(O)cc1oc3cc(O)c(O)cc3c21`, in [1], the Activity came to 116 mgequiv/mmol.

Take `O=C1c2c(cc3oc4cc(O)c(O)cc4c3c2O)OC1Cc1ccccc1` (centres undefined): the Activity in series [1] stood at 227 mgequiv/mmol.

Take `O=C1/C(=C/c2ccccc2)Oc2cc(O)c(-c3ccc(O)c(O)c3)c(O)c21`: in series [1], the Activity came to 237 mgequiv/mmol.

As for `O=C1/C(=C/c2ccc(O)cc2)Oc2c1c(O)cc1oc3cc(O)c(O)cc3c21`, in series [1], the Activity worked out at 270 mgequiv/mmol.

Turning to `O=C1/C(=C/c2ccc(O)cc2)Oc2c1c(O)cc(O)c2-c1ccc(O)c(O)c1`, the Activity in series [1] amounted to 263 mgequiv/mmol.

`O=C1CC(c2ccc(O)cc2)Oc2cc3oc4cc(O)c(O)cc4c3c(O)c21` (racemic): the Activity in series [1] turned out to be 260 mgequiv/mmol.

Regarding `O=C1/C(=C/c2ccccc2)Oc2cc3oc4cc(O)c(O)cc4c3c(O)c21`, in [1], the Activity was found to be 134 mgequiv/mmol.

Regarding `O=C1/C(=C/c2ccc(O)c(O)c2)Oc2cc3oc4cc(O)c(O)cc4c3c(O)c21`, in [1], the Activity was determined as 277 mgequiv/mmol.

Consider `O=C1CC(c2ccc(O)cc2)Oc2c1c(O)cc1oc3cc(O)c(O)cc3c21` (racemic), for which the Activity in [1] came out at 224 mgequiv/mmol.

Take `O=C1/C(=C/c2ccc(O)c(O)c2)Oc2c1c(O)cc1oc3cc(O)c(O)cc3c21`: the Activity in [1] worked out at 260 mgequiv/mmol.

`O=C1/C(=C/c2ccccc2)Oc2c1c(O)cc(O)c2-c1ccc(O)c(O)c1`: the Activity in series [1] is 269 mgequiv/mmol.

For the molecule `O=C(O)c1cc(O)c(O)c(O)c1` [GALLIC ACID], the Activity came to 96.7% in series [4]; 0.4% in series [5]; 85.8% in [6]; 2.5% in series [7]; 0.7% in series [12]; 1.7% in [8]. Besides, the Activity was determined as 333 mgequiv/mmol in series [1], 2.1% in [13] and 10% in [10]. Moreover, the outcome in series [9] and in series [11] was Active.

Consider `O=C1c2c(O)cc(O)c(-c3ccc(O)c(O)c3)c2OC1Cc1ccc(O)c(O)c1` (centres undefined), for which the viability at 100 µM in series [2] is 100%. The Activity in [1] was 376 mgequiv/mmol.

For `O=C1c2c(O)cc3oc4cc(O)c(O)cc4c3c2OC1Cc1ccccc1` (centres undefined), the Activity in [1] came to 262 mgequiv/mmol.

As for `O=c1cc(-c2ccc(O)cc2)oc2c(-c3ccc(O)c(O)c3)c(O)cc(O)c12`, the Activity in series [1] is 271 mgequiv/mmol.

For the molecule `O=C1c2c(cc3oc4cc(O)c(O)cc4c3c2O)OC1Cc1ccc(O)cc1` (centres undefined), the Activity in [1] was 253 mgequiv/mmol.

In the case of `O=C1c2c(O)cc3oc4cc(O)c(O)cc4c3c2OC1Cc1ccc(O)cc1` (centres undefined), the Activity in series [1] was 248 mgequiv/mmol.

For the molecule `O=C1c2c(cc(O)c(-c3ccc(O)c(O)c3)c2O)OC1Cc1ccc(O)c(O)c1` (centres undefined), in series [1], the Activity was found to be 394 mgequiv/mmol.

Take `O=C1/C(=C/c2ccc(O)cc2)Oc2cc3oc4cc(O)c(O)cc4c3c(O)c21`: the Activity in [1] came to 264 mgequiv/mmol.

As for `O=C1c2c(cc3oc4cc(O)c(O)cc4c3c2O)OC1Cc1ccc(O)c(O)c1` (centres undefined), the Activity entry in series [14] is “Toxic”; in series [1], 396 mgequiv/mmol.

Turning to `O=C1/C(=C/c2ccc(O)cc2)Oc2cc(O)c(-c3ccc(O)c(O)c3)c(O)c21`, the Activity in [1] was determined as 241 mgequiv/mmol.
